In article PMC2213596 (The Journal of Cell Biology, 2008):

Experiments:
MEFs [1] = test: short-term killing assay with ABT-737; format: cell-based, mouse
How it was run: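 Constructs in pMIG (MSCV-IRES-GFP) were packaged in transiently transfected ecotropic Phoenix cells. Filtered supernatants were spin-inoculated onto FDC-P1 cells or SV40 large T-immortalized MEFs. ABT-737 was added immediately after spin inoculation. Viability was the fraction of GFP+ cells excluding 5 μg/ml PI, read by flow cytometry 30 h or at indicated times after transduction. MEF dose-response used stably infected lines given 0–10 μM ABT-737 for 24 h.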

[2] = test system: cytochrome c release from MEF mitochondria; test: in vitro cytochrome c release assay; format: cell-based, mouse; conditions: 5 μM ABT-737, 30°C, 1 h
primary thymocytes = test: ionomycin-induced killing, cell viability; format: cell-based, mouse; conditions: 1 μg/ml ionomycin
How it was run: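 Thymocytes came from bim+/+ or bim−/− mice. They were treated with 1 μg/ml ionomycin for 0–24 h. Viability was scored by flow cytometry as propidium iodide-excluding cells. Values are means ± SD of three experiments.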

[3] = test system: Mcl-1 in primary thymocytes; test: Mcl-1 levels by Western blotting after ionomycin; format: cell-based, mouse; conditions: with 50 μM qVD-OPH
How it was run: (§1)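 Cells were cultured with 50 μM qVD-OPH to block caspase cleavage of Mcl-1. For 2, MCF-7 cells were given 1.5 μM thapsigargin for up to 48 h. For 1, primary bim+/+ mouse thymocytes were given 1 μg/ml ionomycin. Cells were lysed in 1% (vol/vol) Triton X-100 buffer. Western blots were probed with rat monoclonal anti-Mcl-1 (19C4-15) and anti-Bim, then reprobed for HSP70 as loading control.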

MCF-7 cells = test: thapsigargin-induced apoptosis, cell viability; format: cell-based; conditions: 1.5 μM thapsigargin, 0–48 h
How it was run: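 Wild-type MCF-7 cells and a subclone stably expressing Bim shRNA were treated with 1.5 μM thapsigargin for 0–48 h. Survival was measured by flow cytometry as propidium iodide exclusion. Values are means ± SD of three experiments.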

Mcl-1 in MCF-7 cells = test: Mcl-1 levels by Western blotting after thapsigargin; format: cell-based; conditions: up to 48 h, with 50 μM qVD-OPH
How it was run: as §1

MEFs [4] = test: long-term tolerance assay; format: cell-based, mouse; conditions: wild-type MEFs; retroviral expression linked to GFP through IRES; ∼40 d
How it was run: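 SV40-immortalized MEF lines stably expressing BH3-only constructs from pMIG (GFP via IRES) were grown without selection. They were harvested every 3 or 4 d over 38 d. At each time point, flow cytometry measured the proportion of GFP+ cells that excluded propidium iodide.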

CN(C)CC[C@H](CSc1ccccc1)Nc1ccc(S(=O)(=O)NC(=O)c2ccc(N3CCN(Cc4ccccc4-c4ccc(Cl)cc4)CC3)cc2)cc1[N+](=O)[O-] [ABT-737]
time to maximal cell death (MEFs [1]; 1 μM ABT-737, MEFs expressing BimS2A, Noxa or BimSNoxaBH3): 4 to 6 h | killing of MEFs lacking Bim and Bid (MEFs [1]; ABT-737 with BimS2A expression): able to synergize and kill | killing of bax−/− and bak−/− MEFs (MEFs [1]; BimS2A/ABT-737 combination): able to kill | viability of MEFs expressing Mcl-1–selective BH3-only proteins (MEFs [1]; MEFs expressing BimS2A, BimSNoxaBH3 or Noxa, 24 h, 0–10 μM ABT-737): efficiently kill cells | cytochrome c release ([2]; mitochondria from BimS2A-expressing cells): significant release | cytochrome c release ([2]; mitochondria from BimS4E-expressing cells): No cytochrome c release

C[C@H](CCC(=O)O)C[C@H](C)C[C@H](C)C(=O)/C=C(\O)[C@H](C)C[C@H](C)C/C=C/[C@@H](C)[C@@H](O)[C@@H](C)[C@@H](O)C[C@@H]1CC[C@@](C)([C@H]2CC[C@@](C)([C@@H](C)O)O2)O1 [ionomycin]
killing of Bim-deficient thymocytes (primary thymocytes; 0–24 h): attenuates | death of wild-type thymocytes (primary thymocytes; 0–24 h, three experiments): significant death | Mcl-1 levels after treatment [3]: did not significantly change

CC(C)[C@H](NC(=O)c1ccc2ccccc2n1)C(=O)N[C@@H](CC(=O)O)C(=O)COc1c(F)cccc1F [qVD-OPH]
effect on killing induced by ionomycin (primary thymocytes; 50 μM qVD-OPH, thymocytes): significantly reduced the killing

C/C=C(/C)C(=O)O[C@H]1C(C)=C2[C@H]([C@@H]1OC(=O)CCCCCCC)[C@@](C)(OC(C)=O)C[C@H](OC(=O)CCC)[C@@]1(O)[C@H]2OC(=O)[C@@]1(C)O [thapsigargin]
cell death of MCF-7 cells expressing Bim shRNA (MCF-7 cells): relatively insensitive | cell death of wild-type MCF-7 cells (MCF-7 cells; three experiments): Significant cell death | Mcl-1 levels over levels in untreated cells (Mcl-1 in MCF-7 cells): up to twofold

B1: BimS2A: full-length BimS containing the L62A/F69A mutations, retrovirally expressed (protein)
chain: MAKQPSDVSSECDREGRQLQPAERPPQLRPGAPTSLQTEPQASMRQAEPADMRPEIWIAQEARRIGDEANAYYARRVFLNNYQAAEDHPRMVILRLLRYIVRLVWRMH
modifications: left off: HA, end not stated, kept
viable cells that remained GFP+ve (MEFs [4]): progressive loss

B2: Noxa: BH3-only protein preferentially binding Mcl-1, retrovirally expressed (protein, UniProt Q9JM54 1-103, looked up)
Phorbol-12-myristate-13-acetat …: MPGRKARRNAPVNPTRAELPPEFAAQLRKIGDKVYCTWSAPDITVVLAQMPGKSQKSRMRSPSPTRVPADLKDECAQLRRIGDKVNLRQKLLNLISKLFNLVT
viable cells that remained GFP+ve (MEFs [4]): progressive loss

B3: Bad: BH3-only protein targeting Bcl-xL, Bcl-w and Bcl-2, retrovirally expressed (protein, UniProt Q61337 1-204, looked up)
Bcl2-associated agonist of …: MGTPKQPSLAPAHALGLRKSDPGIRSLGSDAGGRRWRPAAQSMFQIPEFEPSEQEDASATDRGLGPSLTEDQPGPYLAPGLLGSNIHQQGRAATNSHHGGAGAMETRSRHSSYPAGTEEDEGMEEELSPFRGRSRSAPPNLWAAQRYGRELRRMSDEFEGSFKGLPRPKSAGTATQMRQSAGWTRIIQSWWDRNLGKGGSTPSQ
viable cells that remained GFP+ve (MEFs [4]): > 80%
